Reference: ChEMBL document CHEMBL1135639, “Array-based structure and gene expression relationship study of antitumor sulfonamides including N-[2-[(4-hydroxyphenyl)amino]-3-pyridinyl]-4-methoxybenzenesulfonamide and N-(3-chloro-7-indolyl)-1,4-benzenedisulfonamide” (J Med Chem, 2002)
pIC50: −log10 of the molar value. Values joined by “and” are separate entries in the source; they are usually repeats but may differ in a detail not shown here. Equal entries are not always repeated.

How the values were obtained:
[1] = target: Tubulin (Bos taurus, UniProt Q6B856+Q862L2+Q862F3); assay: Inhibitory activity against tubulin polymerization.; format: functional
Procedure, shortened: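 Bovine brain microtubule protein (1 mg/mL) in 0.1 M MES, 1 mM EGTA, 0.5 mM MgCl2, pH 6.8, with 5% DMSO final. Compound at 0.30–100 µM, held 30 min at 4 °C, then warmed to 37 °C with 1 mM GTP. Turbidity followed at 350 nm; the 30 min value is plotted against log concentration. IC50 by least squares, triplicate.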

[2] = tested on: P388; assay: Effective concentration to inhibit cell proliferation by 50% relative to untreated control cell after 72 hr of continuous exposure in P388/4.0 r-M cell line; format: functional, cell-based; conditions: Mus musculus, P388, 72 h
[3] = tested on: HCT-116; assay: Effective concentration to inhibit cell proliferation by 50% relative to untreated control cell after 72 hr of continuous exposure in HCT116-C9 cell line; format: functional, cell-based; conditions: Homo sapiens, HCT-116, 72 h
[4] = tested on: P388; assay: Effective concentration to inhibit cell proliferation by 50% relative to untreated control cell after 72 hr of continuous exposure in P388 cell line; format: functional, cell-based; conditions: Mus musculus, P388, 72 h
[5] = tested on: HCT-116; assay: Effective concentration to inhibit cell proliferation by 50% relative to untreated control cell after 72 hr of continuous exposure in HCT116-C9 -C1cell line; format: functional, cell-based; conditions: Homo sapiens, HCT-116, 72 h
[6] = Relative resistance value as the ratio of IC50 for the resistant cell line to that of parental cell line.; format: functional
Procedure, shortened: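 Ratio of MTT IC50 (72 h exposure) in the resistant subclone to that in the parental line: P388/4.0r-M versus P388, and HCT116-C9-C1 versus HCT116-C9. IC50s come from two triplicate runs each.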

Compound | IC50 [1] | pIC50 [2] | pIC50 [3] | pIC50 [4] | pIC50 [5] | Relative resistance [6]
NS(=O)(=O)c1ccc(C(=O)Nc2cccc3c(Cl)c[nH]c23)cc1 | > 100000 nM |  |  |  |  | 
COc1ccc(S(=O)(=O)Nc2cccc3c(Cl)c[nH]c23)cc1 | 9500 nM | 5.92 | 6.43 | 5.92 | 5.66 | 
NS(=O)(=O)c1ccc(S(=O)(=O)Nc2cccc3cc[nH]c23)cc1 | > 100000 nM |  |  |  |  | 
COc1ccc(S(=O)(=O)Nc2cccc3cc(Cl)[nH]c23)cc1 | 2100 nM |  |  |  |  | 
N#Cc1ccc(S(=O)(=O)Nc2cccc3c(Cl)c[nH]c23)cc1 | > 100000 nM |  |  |  |  | 
COc1ccc(S(=O)(=O)Nc2cccnc2Nc2ccc(O)cc2)cc1 [ABT-751] | 2200 nM | 4.82 | 6.05 | 6.72 | 6.02 | 
NS(=O)(=O)c1ccc(S(=O)(=O)Nc2cccc3c(Cl)c[nH]c23)cc1 [INDISULAM] | > 100000 nM | 6.23 | 6.68 | 6.21 | 4.54 | 0.97 and 1.4
